# Results from different studies.
# Each line is one published result; the experiments were not run side by side.
# Cell line: A549
# Effect on: cell growth or viability
Compound,assay,conditions,endpoint,value
CC(C)(C)OC(=O)N1CCN(c2ccc(-c3cnc4[nH]cc(C(=O)c5ccc(F)cc5)c4c3)cn2)CC1,MTT,"10 µM, 48 h",viability,76.3%
N.N.[Cl][Pt][Cl],MTT,,GI50,14.3 µM
CN1C[C@H](C(=O)N[C@]2(C)O[C@@]3(O)[C@@H]4CCCN4C(=O)[C@H](Cc4ccccc4)N3C2=O)C=C2c3cccc4[nH]cc(c34)C[C@H]21,MTT,72 h,EC50,13 µM
N#Cc1ccc(CN2C(=O)/C(=N\NC(=O)c3cc4ccccc4[nH]3)c3ccccc32)cc1,,30 µM,inhibition,94.6%
O=C(c1ccc(F)cc1)c1c[nH]c2ncc(-c3ccnc(N4CCNCC4)c3)cc12,MTT,"10 µM, 48 h",viability,101%
CC(=O)O[C@H]1C[C@H](O[C@H]2[C@@H](O)C[C@H](O[C@H]3[C@@H](O)C[C@H](O[C@H]4CC[C@@]5(C)[C@H](CC[C@@H]6[C@@H]5C[C@@H](O)[C@]5(C)[C@@H](C7=CC(=O)OC7)CC[C@]65O)C4)O[C@@H]3C)O[C@@H]2C)O[C@H](C)[C@H]1O[C@@H]1O[C@H](CO)[C@@H](O)[C@H](O)[C@H]1O,MTT,"5 µM, 24 h",inhibition,74.8%
O=C(N/N=C1\C(=O)N(Cc2ccccc2)c2ccc(Cl)cc21)c1cc2ccccc2[nH]1,,,IC50,0.76 µM
CC[C@@]1(OC(=O)[C@@H]2CCCN2)C(=O)OCc2c1cc1n(c2=O)Cc2cc3cc4c(cc3nc2-1)OCO4,MTT,,IC50,0.031 µM
O=C(N/N=C1\C(=O)N(Cc2ccc(Cl)cc2)c2ccccc21)c1cc2ccccc2[nH]1,,30 µM,inhibition,96.9%
COc1ccc(C(=O)c2c[nH]c3ncc(-c4ccc(N5CCN(C(=O)OC(C)(C)C)CC5)nc4)cc23)cc1,MTT,"10 µM, 48 h",viability,88.1%
